DENV2 CPE rescue = inhibitors of DENV2 cytopathic effect; CPE inhibition, % at 9.99 µM; hit rate 1.7% among 350,000; DENV2-infected cells, cytopathic effect rescue, plate reader; in the data active = CPE inhibition above about 20%, passing the limit was not always enough; inconclusive = no clear call, values can overlap the other calls; tested in BHK-21 cells;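 note: 0% = median of neutral control wells and 100% = median of positive control wells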
Cneo AK release = causes C. neoformans cell lysis; adenylate kinase release luminescence, 4 h; normalised: neutral wells 0, clomiphene wells 100; lysis activity, % at 15 µM; hit rate 0.2% among 360,000; AID 651654;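 active = mean lysis activity across replicates of at least 80%, whatever share of replicates individually reach that level; inactive = mean lysis activity below 80%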
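Assay system: C. neoformans cells. Amount: yeast cell density of 5 × 10^6 cells/mL. Technique: AK luminescence. Buffer or medium: YPD. Times: static 4 h at 37 °C with compound, 1 h detection. Dosing: single-point compound dose. Read-out: lysis from increased AK signal.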
MLL AF4-AF9 inh = MLL-AF4/AF9 protein interaction inhibition; P42568; AlphaScreen, biotin-AF4 peptide binding to FLAG-AF9; inhibition, % at 10 µM; hit rate 0.47% among 350,000; AID 651704;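 active = every replicate reaching a set inhibition limit, whatever the replicate mean, cut at about 25% in these data; inconclusive = mean inhibition reaches that limit but some replicates miss it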;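 note: 0% = plate neutral control median and 100% = total signal loss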
Target sequence (P42568 whole entry, looked up): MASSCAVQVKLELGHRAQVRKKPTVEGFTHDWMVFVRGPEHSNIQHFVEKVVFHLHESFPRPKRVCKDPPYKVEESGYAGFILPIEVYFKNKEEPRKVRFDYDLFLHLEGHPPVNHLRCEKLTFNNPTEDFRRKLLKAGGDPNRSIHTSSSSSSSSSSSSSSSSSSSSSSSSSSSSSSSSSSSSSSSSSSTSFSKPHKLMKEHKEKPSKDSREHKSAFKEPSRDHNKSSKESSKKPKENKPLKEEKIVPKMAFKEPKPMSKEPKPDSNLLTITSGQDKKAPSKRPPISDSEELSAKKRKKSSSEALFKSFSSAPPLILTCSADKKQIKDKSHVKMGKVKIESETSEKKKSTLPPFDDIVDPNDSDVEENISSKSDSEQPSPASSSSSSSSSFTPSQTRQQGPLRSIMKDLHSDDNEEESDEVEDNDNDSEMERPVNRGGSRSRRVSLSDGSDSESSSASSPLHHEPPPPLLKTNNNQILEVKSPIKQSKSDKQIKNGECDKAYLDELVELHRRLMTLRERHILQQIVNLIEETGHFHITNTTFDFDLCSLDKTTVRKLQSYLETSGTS
S100A4 inh HTS = S100A4-myosin IIA interaction inhibition; S100A4/TAMRA-MyoIIA peptide fluorescence polarization; P26447; AID 652163; inhibition, % at 10.7 µM; hit rate 0.14% among 360,000;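 active = mean inhibition of at least 70% across replicates, with every replicate also reaching that level; inconclusive = mean inhibition reaches 70% but some replicates fall short; inactive = mean inhibition below 70%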
Target sequence (P26447 whole entry, looked up): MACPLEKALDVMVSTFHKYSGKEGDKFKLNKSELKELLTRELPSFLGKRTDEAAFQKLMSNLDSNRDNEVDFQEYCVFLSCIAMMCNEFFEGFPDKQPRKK
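incubation = readout 5 min after mixing, signal stable up to 60 min | system = S100A4 monomer protein | buffer or medium = HEPES pH 7.2 with CaCl2, KCl, NaCl, DTT, Triton | benchmarks = neutral control DMSO, positive control TFP | also added = fluorescent myosin IIA peptide, 5 nM | compound dosing = one concentration per compound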
rRNA inh HTS = inhibits bacterial ribosomal RNA function over humanized ribosomes; hit rate 1.6% among 350,000; GFP signal change (wild-type ribosome), % (test concentration not listed); E. coli WT GFP vs humanized-ribosome RFP mutants, fluorescence, 24 h; hits give low values; DMSO median 0, no signal -100;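 active = significant combined selectivity score with lowered wild-type GFP, culture density cut under 30%, mutant RFP and density less affected; inactive = any of these conditions unmet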
PfHsp90 yeast 2 = growth inhibition of yeast expressing Plasmodium Hsp90. S. cerevisiae expressing PfHsp90, BacTiter-Glo ATP, 48 h; yeast lacking PDR1 and PDR3 efflux regulators. inhibition, % at 9.4 µM. hit rate 0.32% among 310,000. AID 504621;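 active = every replicate shows inhibition above about 80%, whatever the replicate mean, limit read from the data; inconclusive = mean inhibition reaches the set limit but some replicate falls short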;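 note: 0% = DMSO neutral controls and 100% = 20 µM radicicol positive controls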
* marks the source's active call; other numbers are inactive results; ? = inconclusive; · = no result given. Most compounds without a hit are left out; they make up all but 3.2% or so of the library.

SMILES	DENV2 CPE rescue	Cneo AK release	MLL AF4-AF9 inh	S100A4 inh HTS	rRNA inh HTS	PfHsp90 yeast 2
O=C(NC(=O)c1ccccc1F)OCc1ccc(Cl)cc1Cl	3.2	·	-6.3	-1.1	-40.2*	5.6
Nc1nc(CSC(=S)N2CCCCC2)nc(Nc2ccccc2)n1	1.7	·	3.3	-0.4	-4.5	-1.3
O=C(N/N=C/c1ccccc1O)C(=O)N1CCCCCC1	2.2	3.5	-0.4	0.2	-24.6*	-1.7
O=C(N[C@H]1CC[C@@H](CCn2cc(C3(O)CCCC3)nn2)O[C@H]1CO)C1CCC1	-2.7	-2.9	-2.9	-30.0	1.1	·
COCC(=O)N(C)C[C@@H]1Oc2ncc(-c3ccccc3OC)cc2C(=O)N([C@@H](C)CO)C[C@H]1C	6.8	-2.4	-12.1	40.8	3.6	·
CCCN1C[C@@H](C)[C@H](OC)CN(C)C(=O)c2cc(NS(C)(=O)=O)ccc2OC[C@@H]1C	·	0.2	·	·	1.5	·
O=C(C[C@H]1CC[C@@H](NS(=O)(=O)c2cccc(F)c2)[C@H](CO)O1)N1CCCCC1	25.4*	-2.2	-1.5	8.6	1.7	·
CCOC(=O)C1=C(C)NC(C)=C(C(=O)OCC)C1/C=C/c1ccccc1	4.9	0.2	-13.0	4.6	-38.1	12.0
COc1ccc(NC(=O)Nc2ccc3c(c2)C(=O)N([C@@H](C)CO)C[C@@H](C)[C@@H](CN(C)Cc2ccc4c(c2)OCO4)OCCCC[C@@H](C)O3)cc1	34.1*	0.2	22.0	4.1	3.0	·
CCN(C(=O)COC(=O)c1ccc([N+](=O)[O-])o1)c1cccc2ccccc12	6.8	0.1	15.1	-5.6	-19.5*	16.5
COc1ccccc1C(C[N+](=O)[O-])c1c(N)n(C)c(=O)n(C)c1=O (configuration not stated)	3.0	1.0	-4.9	0.0	-33.5*	·
CCCNC(=O)Nc1ccc2c(c1)OC[C@@H](C)N(C)C[C@@H](C)[C@H](OC)CN(C)C2=O	-9.0	8.3	0.3	2.2	3.8	·
Cc1noc(C)c1NC(=O)Nc1ccc2c(c1)C(=O)N([C@@H](C)CO)C[C@@H](C)[C@H](CN(C)C(=O)Nc1c(C)noc1C)OCCCC[C@H](C)O2	9.6	-1.4	-3.3	5.1	3.0	·
Cc1c(Cl)sn(-c2ccc(Cl)cc2)c1=O	-2.8	-0.5	-6.6	1.2	-48.4	110.9*
C[C@H]1CN([C@@H](C)CO)C(=O)c2cc(N(C)C)ccc2O[C@H]1CN(C)S(=O)(=O)c1ccccc1	31.4*	48.7	1.7	-5.0	-1.5	·
COC(=O)c1cc(NC(=O)c2cccc([N+](=O)[O-])c2C)ccc1Cl	-0.1	2.8	0.0	3.4	-25.2*	12.5
CC(C)(C)c1ccc(OCCC(=O)OCC(=O)NCc2ccccc2)cc1	8.6	-3.3	-2.2	0.8	-34.0*	·
O=C(c1ccc(F)cc1)N1CC[C@@H]2[C@@H](CO)Nc3ccc(C#CC4CC4)cc3[C@@H]21	·	·	·	·	4.5	·
O=C(Nc1ccc(N2CCCCCC2)cc1)c1ccc[nH]1	-0.6	-2.2	34.0*	-4.7	1.1	8.2
C[C@H](CO)N1C[C@H](C)[C@H](CN(C)Cc2ccc(F)cc2)Oc2ncc(-c3cccc(C#N)c3)cc2C1=O	-1.7	-0.7	2.8	-25.6	·	·
CCC(=O)N1[C@@H]2Cn3c(ccc(-c4ccccc4F)c3=O)[C@H]1[C@@H](C(=O)NC1CCCC1)[C@@H]2CO	2.1	1.5	-2.9	-5.8	2.1	·
Nc1c(C(=O)Nc2ccccc2)sc2ncc([N+](=O)[O-])cc12	-2.0	-0.4	0.9	-1.3	22.9	·
CO[C@@H]1CN(C)C(=O)c2ccc(NC(=O)C3CC3)cc2OC[C@H](C)N(Cc2nccs2)C[C@H]1C	-9.3	-0.1	-0.8	-3.9	-4.0	·
COc1ccc(NC(=O)N(C)C[C@@H]2Oc3ccc(NC(=O)Nc4ccc5c(c4)OCO5)cc3C(=O)N([C@H](C)CO)C[C@@H]2C)cc1	3.3	-2.2	8.0	0.0	-2.9	·
C[C@H]1CN([C@@H](C)CO)C(=O)c2cc(NC(=O)Nc3ccc(F)cc3)ccc2O[C@@H]1CN(C)C	26.2*	-4.7	-0.9	-1.1	1.5	·
SMILES	DENV2 CPE rescue	Cneo AK release	MLL AF4-AF9 inh	S100A4 inh HTS	rRNA inh HTS	PfHsp90 yeast 2
C#CCOCCOCCOCCNc1nc(N2CCN(C(=O)[C@H](CC(N)=O)n3cc([C@@H](N)CC(N)=O)nn3)CC2)nc(N2CCN(C(=O)[C@H](CC(N)=O)n3cc([C@@H](N)CC(N)=O)nn3)CC2)n1	-9.8	1.9	·	0.6	6.8	10.6
O=C(COC(=O)CNC(=O)c1ccc(Cl)cc1)Nc1ncc(C(F)(F)F)cc1Cl	76.2*	·	3.5	-1.8	3.8	-3.5
O=C(Nc1ccc(N2CCCCCC2)cc1)c1ccccc1Cl	1.1	-1.9	22.1	-2.5	-28.9	-17.6
Cc1ccccc1N/N=C/c1c(C)nc2ccccn12	-1.0	3.1	25.6*	-0.6	-8.7	-8.5
CC(C)CC#Cc1ccc2c(c1)O[C@@H](CN(C)C(=O)C1CCC1)[C@@H](C)CN([C@H](C)CO)S2(=O)=O	-1.8	100.0*	3.5	6.3	-4.6	·
C[C@@H]1CN([C@H](C)CO)C(=O)Cc2cc(NS(=O)(=O)c3ccc(Cl)cc3)ccc2O[C@H]1CN(C)C(=O)NC1CCCCC1	36.5*	-1.5	-2.7	-3.8	1.0	·
O=C(Nc1ccc(Cl)cc1)N1C[C@@H]2[C@H](c3ccccc31)[C@H](CO)N2C(=O)c1ccccn1	·	-0.2	·	·	-52.6*	·
Cc1cccc(CN2CCN(C3CN(Cc4cn(Cc5ccc(F)cc5)nn4)S(=O)(=O)C3)CC2)c1 (configuration not stated)	1.9	·	2.8	-2.7	-5.4	·
c1cc(-c2ccc(C3[C@H]4CNC[C@@H]3N4CC3CCOCC3)cc2)ccn1 (some centres not stated)	12.5	·	3.0	9.5	2.4	·
Cc1cc(C)cc(Oc2coc3cc(OC(=O)c4cccnc4)ccc3c2=O)c1	·	-1.4	·	·	·	-6.6
C[C@@H]1CN([C@H](C)CO)S(=O)(=O)c2ccc(C3=CCCCC3)cc2O[C@H]1CN(C)Cc1ccccc1F	9.2	21.5	9.8	-0.9	9.3	·
COc1ccc(NC(=O)Nc2ccc3c(c2)C(=O)N([C@H](C)CO)C[C@H](C)[C@H](CN(C)C(=O)Nc2ccc4c(c2)OCO4)OCCCC[C@@H](C)O3)cc1	40.2*	-1.6	1.7	11.0	5.3	·
CN1C(=O)[C@@](O)(c2cn(C)c3ccccc23)c2cc(F)ccc21	4.5	·	2.4	-1.3	-0.1	·
Cc1ccc(-c2ccc3c(c2)O[C@@H](CN(C)S(C)(=O)=O)[C@H](C)CN([C@H](C)CO)S3(=O)=O)cc1	-2.7	-7.7	0.1	-4.0	-3.2	·
COCC(=O)N1CCCCN2[C@H](CO)[C@H](c3ccc(C#Cc4ccc(OC)cc4)cc3)[C@@H]2C1	39.5*	-2.6	-6.9	-7.4	4.8	·
CCCNC(=O)N[C@H]1C=C[C@H](CC(=O)NC2CCC2)O[C@H]1CO	26.2*	-0.6	2.0	7.8	0.0	·
C[C@H]1CN([C@@H](C)CO)C(=O)c2cc(NC(=O)Nc3ccc(F)cc3)ccc2O[C@H]1CN(C)C	-0.7	-6.6	-1.3	-0.1	4.8	·

Screening results from PubChem BioAssay.
